Assay results from ChEMBL document CHEMBL1134652, “N-Methyl scan of somatostatin octapeptide agonists produces interesting effects on receptor subtype specificity” (J Med Chem, 2001).
Where a SMILES comes first, the peptide text is derived from it. Bridges are numbered along the chain shown (N, C = ends). [ ]: non-standard residue; d: D form. NMeY = CN[C@@H](Cc1ccc(O)cc1)C(=O)O; NMeT = CN[C@H](C(=O)O)[C@@H](C)O; NMeK = CN[C@@H](CCCCN)C(=O)O; NMeC = CN[C@@H](CS)C(=O)O

Tests used:
Rattus norvegicus = organism: Rattus norvegicus; assay: in vitro Agonist activity (inhibition of growth hormone release) on cultured rat pituitary cells; format: functional, cell-based; conditions: Pituitary gland cell
In short: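 Anterior pituitary cells from adult male rats were dispersed with trypsin/DNase and cultured 4–5 days at about 200 000 cells/well. GH in the medium was measured by double-antibody RIA.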

[1] = molecular target: Somatostatin receptor type 5 (Homo sapiens, UniProt P35346); assay: Binding affinity was determined on cloned human somatostatin receptor-1 (hsst5)
[2] = molecular target: Somatostatin receptor type 1 (Homo sapiens, UniProt P30872); assay: Binding affinity was determined on cloned human somatostatin receptor-1 (hsst1)
In short: (§1)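 Membranes from CHO-K1 cells stably transfected with human sst1, sst2 or sst4 (calcium phosphate, G418 selection), resuspended in 10 mM Tris-HCl. Filtered on GF/C; nonspecific binding measured with 1.0 μM SRIF. Kd from concentration-dependent displacement.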

[3] = molecular target: Somatostatin receptor type 2 (Homo sapiens, UniProt P30874); assay: Binding affinity was determined on cloned human somatostatin receptor-1 (hsst2); in short: as §1
[4] = molecular target: Somatostatin receptor type 4 (Homo sapiens, UniProt P31391); assay: Binding affinity was determined on cloned human somatostatin receptor-1 (hsst4)
In short: as §1, with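 “Tris-HCl. Incubated 30 min at 37 °C with 0.05 nM [125I]Tyr11-SRIF (sst1, sst4) or [125I]MK-678 (sst2) in HEPES pH 7.4 with BSA, MgCl2 and protease inhibitors.” for “Tris-HCl.”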

[5] = molecular target: Somatostatin receptor type 3 (Homo sapiens, UniProt P32745); assay: Binding affinity was determined on cloned human somatostatin receptor-1 (hsst3)
Sequence of Somatostatin receptor type 3 (P32745 whole entry): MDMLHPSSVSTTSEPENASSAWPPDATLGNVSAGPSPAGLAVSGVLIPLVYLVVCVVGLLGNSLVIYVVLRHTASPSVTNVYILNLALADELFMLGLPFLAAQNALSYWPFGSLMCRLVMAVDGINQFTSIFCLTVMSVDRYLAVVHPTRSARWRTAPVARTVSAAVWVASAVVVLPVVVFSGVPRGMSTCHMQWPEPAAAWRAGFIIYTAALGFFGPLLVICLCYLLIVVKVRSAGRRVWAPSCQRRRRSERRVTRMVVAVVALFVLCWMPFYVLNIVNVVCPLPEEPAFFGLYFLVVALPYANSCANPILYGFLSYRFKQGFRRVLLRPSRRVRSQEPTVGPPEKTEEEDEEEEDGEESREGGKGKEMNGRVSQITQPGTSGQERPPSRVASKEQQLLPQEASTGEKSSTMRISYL

Sequence of Somatostatin receptor type 2 (P30874 whole entry): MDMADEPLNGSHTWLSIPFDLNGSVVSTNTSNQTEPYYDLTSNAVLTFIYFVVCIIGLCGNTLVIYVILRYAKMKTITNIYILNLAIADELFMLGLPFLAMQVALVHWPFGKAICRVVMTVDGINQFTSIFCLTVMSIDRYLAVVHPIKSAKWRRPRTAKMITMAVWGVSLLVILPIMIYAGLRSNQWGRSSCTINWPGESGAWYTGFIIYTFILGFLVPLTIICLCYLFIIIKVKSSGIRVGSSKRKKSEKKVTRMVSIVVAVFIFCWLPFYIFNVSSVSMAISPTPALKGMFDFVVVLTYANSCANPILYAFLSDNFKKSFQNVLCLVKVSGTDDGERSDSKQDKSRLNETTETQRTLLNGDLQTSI
Sequence of Somatostatin receptor type 4 (P31391 whole entry): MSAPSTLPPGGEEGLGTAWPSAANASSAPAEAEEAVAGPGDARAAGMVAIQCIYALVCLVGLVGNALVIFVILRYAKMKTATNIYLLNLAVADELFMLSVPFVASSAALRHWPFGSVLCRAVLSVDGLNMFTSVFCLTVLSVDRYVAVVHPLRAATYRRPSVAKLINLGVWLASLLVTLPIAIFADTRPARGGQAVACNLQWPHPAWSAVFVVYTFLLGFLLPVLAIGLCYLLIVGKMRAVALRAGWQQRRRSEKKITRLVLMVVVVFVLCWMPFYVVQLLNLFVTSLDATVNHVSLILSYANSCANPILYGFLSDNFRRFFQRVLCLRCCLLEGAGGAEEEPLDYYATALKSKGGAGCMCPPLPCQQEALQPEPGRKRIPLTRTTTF
Sequence of Somatostatin receptor type 1 (P30872 whole entry): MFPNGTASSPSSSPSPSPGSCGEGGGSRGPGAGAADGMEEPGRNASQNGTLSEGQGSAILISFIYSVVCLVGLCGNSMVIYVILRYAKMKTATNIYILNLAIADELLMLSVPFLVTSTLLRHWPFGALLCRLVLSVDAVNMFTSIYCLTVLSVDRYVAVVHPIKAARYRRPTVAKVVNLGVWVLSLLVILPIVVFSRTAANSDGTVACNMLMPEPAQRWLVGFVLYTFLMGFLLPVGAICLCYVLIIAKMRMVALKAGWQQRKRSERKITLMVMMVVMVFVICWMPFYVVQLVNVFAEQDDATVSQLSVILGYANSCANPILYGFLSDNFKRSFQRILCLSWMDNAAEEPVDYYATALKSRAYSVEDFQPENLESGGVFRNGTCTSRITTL
Sequence of Somatostatin receptor type 5 (P35346 whole entry): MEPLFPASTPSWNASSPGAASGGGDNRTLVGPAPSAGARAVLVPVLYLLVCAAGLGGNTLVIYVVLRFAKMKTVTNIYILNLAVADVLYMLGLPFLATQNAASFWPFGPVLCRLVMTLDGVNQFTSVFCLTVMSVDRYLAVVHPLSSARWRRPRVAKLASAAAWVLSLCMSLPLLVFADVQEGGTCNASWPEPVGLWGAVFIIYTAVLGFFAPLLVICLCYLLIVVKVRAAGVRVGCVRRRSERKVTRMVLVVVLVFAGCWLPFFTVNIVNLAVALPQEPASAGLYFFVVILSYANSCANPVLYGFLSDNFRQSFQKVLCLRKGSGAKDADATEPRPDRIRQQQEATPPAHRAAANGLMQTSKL

SMILES | IC50 (Rattus norvegicus) [nM] | Kd [3] [nM] | other results
C[C@@H](O)[C@@H]1NC(=O)[C@H](CCCCN)NC(=O)[C@@H](Cc2c[nH]c3ccccc23)NC(=O)[C@H](Cc2ccccc2)NC(=O)[C@@H](NC(=O)[C@H](N)Cc2ccccc2)CSSC[C@@H](C(=O)N(C)[C@H](C(N)=O)[C@@H](C)O)NC1=O | 28.8 | – | –
C[C@@H](O)[C@H](NC(=O)[C@@H]1CSSC[C@H](N(C)C(=O)[C@H](N)Cc2ccccc2)C(=O)N[C@@H](Cc2ccccc2)C(=O)N[C@H](Cc2c[nH]c3ccccc23)C(=O)N[C@@H](CCCCN)C(=O)N[C@@H]([C@@H](C)O)C(=O)N1)C(N)=O | 0.36 | – | –
CN[C@H](Cc1ccccc1)C(=O)N[C@H]1CSSC[C@@H](C(=O)N[C@H](C(N)=O)[C@@H](C)O)NC(=O)[C@H]([C@@H](C)O)NC(=O)[C@H](CCCCN)NC(=O)[C@@H](Cc2c[nH]c3ccccc23)NC(=O)[C@H](Cc2ccccc2)NC1=O | – | 1.03 | Kd [1]: 4.89 nM; Kd [2]: 316 nM; Kd [4]: > 1000 nM; Kd [5]: 17.9 nM
C[C@@H](O)[C@H](NC(=O)[C@@H]1CSSC[C@H](NC(=O)[C@H](N)Cc2ccccc2)C(=O)N[C@@H](Cc2ccccc2)C(=O)N[C@H](Cc2c[nH]c3ccccc23)C(=O)N[C@@H](CCCCN)C(=O)N[C@@H]([C@@H](C)O)C(=O)N1)C(N)=O | 0.16 | – | –
C[C@@H](O)[C@H](NC(=O)[C@@H]1CSSC[C@H](NC(=O)[C@@H](N)Cc2ccc(O)cc2)C(=O)N[C@@H](Cc2ccccc2)C(=O)N[C@H](Cc2c[nH]c3ccccc23)C(=O)N[C@@H](CCCCN)C(=O)N[C@@H]([C@@H](C)O)C(=O)N1)C(N)=O (H-YCF[dW]KTCT-NH2; disulfide 2-7) | 1.11 | – | –
C[C@@H](O)[C@H](NC(=O)[C@@H]1CSSC[C@H](NC(=O)[C@@H](N)Cc2ccc(O)cc2)C(=O)N[C@@H](Cc2ccccc2)C(=O)N[C@H](Cc2c[nH]c3ccccc23)C(=O)N[C@@H](CCCCN)C(=O)N[C@@H]([C@@H](C)O)C(=O)N1C)C(N)=O (H-YCF[dW]KT[NMeC]T-NH2; disulfide 2-7) | – | 56.2 | –
C[C@@H](O)[C@H](NC(=O)[C@@H]1CSSC[C@H](NC(=O)[C@@H](N)Cc2ccc(O)cc2)C(=O)N[C@@H](Cc2ccccc2)C(=O)N[C@H](Cc2c[nH]c3ccccc23)C(=O)N[C@@H](CCCCN)C(=O)N(C)[C@@H]([C@@H](C)O)C(=O)N1)C(N)=O (H-YCF[dW]K[NMeT]CT-NH2; disulfide 2-7) | – | – | Kd [4]: 1000 nM
C[C@@H](O)[C@H](NC(=O)[C@@H]1CSSC[C@H](NC(=O)[C@@H](N)Cc2ccc(O)cc2)C(=O)N[C@@H](Cc2ccccc2)C(=O)N[C@H](Cc2c[nH]c3ccccc23)C(=O)N(C)[C@@H](CCCCN)C(=O)N[C@@H]([C@@H](C)O)C(=O)N1)C(N)=O (H-YCF[dW][NMeK]TCT-NH2; disulfide 2-7) | 27.4 | – | –
CN[C@@H](Cc1ccc(O)cc1)C(=O)N[C@H]1CSSC[C@@H](C(=O)N[C@H](C(N)=O)[C@@H](C)O)NC(=O)[C@H]([C@@H](C)O)NC(=O)[C@H](CCCCN)NC(=O)[C@@H](Cc2c[nH]c3ccccc23)NC(=O)[C@H](Cc2ccccc2)NC1=O (H-[NMeY]CF[dW]KTCT-NH2; disulfide 2-7) | – | 9.74 | Kd [2]: 811 nM
